Assay results: ChEMBL document CHEMBL1687712, “Antiviral effects of lamivudine, emtricitabine, adefovir dipivoxil, and tenofovir disoproxil fumarate administered orally alone and in combination to woodchucks with chronic woodchuck hepatitis virus infection” (Antimicrob Agents Chemother, 2008)
The source made the active and inactive calls. No cut-off for these calls is given here.

What was measured:
[1] = tested on: Woodchuck hepatitis virus; assay: Antiviral activity against Woodchuck hepatitis virus infected in woodchuck assessed as reduction of viral antigen level in serum at 15 mg/kg, po qd measured on 36th week on 48 weeks study (reference value: 3.8 +/- 1.3 log10 ng/ml); format: functional
Marmota monax [2] = assay: Toxicity in Woodchuck hepatitis virus infected woodchuck assessed as change in body weight at 15 mg/kg, po qd for 48 weeks measured up to 60 weeks; format: organism-based; set-up: dose 15 mg/kg, route oral; settings: in vivo
Summary of the method: (§1)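 Chronic WHV-carrier woodchucks, 5 per group, were dosed orally once daily in liquid diet for 48 weeks, with a placebo diet-only group. Body weights were monitored. Complete blood counts were taken 2 weeks pretreatment, at weeks 12, 36 and 48 of treatment, and 12 weeks after withdrawal. Values were compared with placebo controls.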

[3] = tested on: Woodchuck hepatitis virus; assay: Antiviral activity against Woodchuck hepatitis virus infected in woodchuck assessed as absent of lesion in portal hepatitis at 15 mg/kg, po qd measured on 12th week on 48 weeks study; format: functional, organism-based; set-up: dose 15 mg/kg
Summary of the method: (§2)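 Adult chronic WHV-carrier woodchucks (neonatally inoculated), 5 per group, given drug once daily by dose syringe in semisynthetic liquid diet, for 48 weeks; placebo got diet alone. Ultrasound-guided needle liver biopsies under ketamine/xylazine anesthesia at pretreatment, weeks 12, 36, 48 and 12 weeks post-withdrawal. Biopsies were formalin-fixed, paraffin-embedded and H&E stained. Portal and lobular hepatitis were graded 0 (absent) to 4 (most severe).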

[4] = tested on: Woodchuck hepatitis virus; assay: Antiviral activity against Woodchuck hepatitis virus infected in woodchuck assessed as reduction of viral antigen level in serum at 15 mg/kg, po qd measured on 12th week on 48 weeks study (reference value: 4.3 +/- 1.5 log10 ng/ml); format: functional
Marmota monax [5] = assay: Toxicity in Woodchuck hepatitis virus infected woodchuck assessed as increase of serum gamma-glutamyltransferase activity at 15 mg/kg, po qd for 48 weeks; format: organism-based; set-up: dose 15 mg/kg, route oral; settings: in vivo, 8064 h
Summary of the method: (§3)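 Woodchucks chronically infected with WHV, 5 per group, received oral drug once daily in liquid diet for 48 weeks; placebo got diet only. Serum chemistry (GGT, ALP, ALT, AST, SDH, among others) was run 2 weeks pretreatment, at week 0, every other week to week 12, then monthly to week 48. Sampling continued at 2, 4, 6, 8 and 12 weeks post-treatment.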

[6] = tested on: Woodchuck hepatitis virus; assay: Antiviral activity against Woodchuck hepatitis virus infected in woodchuck assessed as reduction of viral antigen positive hepatocytes at 15 mg/kg, po qd for 48 weeks study (reference value: 35 +/- 27 %); format: functional, Hepatocyte; set-up: scale not given: the % may be the effect or the level left
Summary of the method: (§4)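 Chronic WHV-carrier woodchucks, 5 per group, 15 mg/kg/day oral once daily for 48 weeks in liquid diet. Liver biopsies were taken at pretreatment, weeks 12, 36, 48 and week 60. Percentage of hepatocytes positive for WHcAg was given as group mean ± SD and compared with pretreatment and placebo.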

[7] = tested on: Woodchuck hepatitis virus; assay: Antiviral activity against Woodchuck hepatitis virus infected in woodchuck assessed as reduction of viral DNA replicative intermediate level per ug of total cell DNA at 15 mg/kg, po qd for 48 weeks (reference value: 995 +/- 736 pg); format: functional
Summary of the method: (§5)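 Chronic WHV-carrier woodchucks, 5 per group, 15 mg/kg/day oral once daily for 48 weeks in liquid diet. Needle liver biopsies were snap-frozen in liquid nitrogen and stored at −70°C. Hepatic WHV DNA replicative intermediates were quantified by Southern blot (pg/μg total cell DNA) and WHV RNA by Northern blot; group means ± SD were compared with pretreatment and placebo.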

[8] = tested on: Woodchuck hepatitis virus; assay: Antiviral activity against Woodchuck hepatitis virus infected in woodchuck assessed as reduction of viral DNA replicative intermediate level per ug of total cell DNA at 15 mg/kg, po qd measured on 36th week on 48 weeks study (reference value: 1132 +/- 738 pg); format: functional; summary of the method: as §5
[9] = tested on: Woodchuck hepatitis virus; assay: Antiviral activity against Woodchuck hepatitis virus infected in woodchuck assessed as reduction of viral RNA level per ug of total cell DNA at 15 mg/kg, po qd for 48 weeks (reference value: 34 +/- 20 pg); format: functional; summary of the method: as §5
Marmota monax [10] = assay: Toxicity in Woodchuck hepatitis virus infected woodchuck assessed as increase of liver alkaline phosphatase activity at 15 mg/kg, po qd for 48 weeks; format: organism-based; set-up: dose 15 mg/kg, route oral; settings: in vivo, 8064 h; summary of the method: as §3
[11] = tested on: Woodchuck hepatitis virus; assay: Antiviral activity against Woodchuck hepatitis virus infected in woodchuck assessed as frequency of hepatocytes expressing viral antigen at 15 mg/kg, po qd measured on 36th week on 48 weeks study; format: functional, Hepatocyte
Summary of the method: (§6)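 Chronic WHV-carrier woodchucks, 5 per group, given 15 mg/kg/day orally once daily for 48 weeks in liquid diet; placebo is diet alone. Liver biopsies at pretreatment, weeks 12, 36, 48 and 12 weeks after withdrawal. Cytoplasmic WHsAg staining scored 0–4: 1 ≤1%, 2 ≤2%, 3 ≤5%, 4 ≥10% of hepatocytes.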

Marmota monax [12] = assay: Toxicity in Woodchuck hepatitis virus infected woodchuck assessed as increase of liver aspartate aminotransferase activity at 15 mg/kg, po qd for 48 weeks; format: organism-based; set-up: dose 15 mg/kg, route oral; settings: in vivo, 8064 h; summary of the method: as §3
[13] = tested on: Woodchuck hepatitis virus; assay: Antiviral activity against Woodchuck hepatitis virus infected in woodchuck assessed as reduction of viral antigen level in serum at 15 mg/kg, po qd for 48 weeks measured on 60th week (reference value: 3.3 +/- 1.6 log10 ng/ml); format: functional
Marmota monax [14] = assay: Toxicity in Woodchuck hepatitis virus infected woodchuck assessed as increase of liver alanine aminotransferase activity at 15 mg/kg, po qd measured on 4 to 24 weeks on 48 week study; format: organism-based; set-up: dose 15 mg/kg, route oral; settings: in vivo; summary of the method: as §3
Marmota monax [15] = assay: Toxicity in Woodchuck hepatitis virus infected woodchuck assessed as effect on hematological parameters at 15 mg/kg, po qd for 48 weeks measured up to 60 weeks; format: organism-based; set-up: dose 15 mg/kg, route oral; settings: in vivo; summary of the method: as §1
[16] = tested on: Woodchuck hepatitis virus; assay: Antiviral activity against Woodchuck hepatitis virus infected in woodchuck assessed as frequency of hepatocytes expressing viral antigen at 15 mg/kg, po qd measured on 12th week on 48 weeks study; format: functional, Hepatocyte; summary of the method: as §6
[17] = tested on: Woodchuck hepatitis virus; assay: Antiviral activity against Woodchuck hepatitis virus infected in woodchuck assessed as reduction of viral antigen positive hepatocytes at 15 mg/kg, po qd measured on 12th week on 48 weeks study (reference value: 55 +/- 32 %); format: functional, Hepatocyte; set-up: scale not given: the % may be the effect or the level left; summary of the method: as §4
[18] = tested on: Woodchuck hepatitis virus; assay: Antiviral activity against Woodchuck hepatitis virus infected in woodchuck assessed as reduction of viral antigen positive hepatocytes at 15 mg/kg, po qd for 48 weeks measured on 60th week (reference value: 26 %); format: functional, Hepatocyte; set-up: scale not given: the % may be the effect or the level left; summary of the method: as §4
[19] = tested on: Woodchuck hepatitis virus; assay: Antiviral activity against Woodchuck hepatitis virus infected in woodchuck assessed as frequency of hepatocytes expressing viral antigen at 15 mg/kg, po qd for 48 weeks; format: functional, Hepatocyte; summary of the method: as §6
[20] = tested on: Woodchuck hepatitis virus; assay: Antiviral activity against Woodchuck hepatitis virus infected in woodchuck assessed as reduction of viral RNA level per ug of total cell DNA at 15 mg/kg, po qd measured on 36th week on 48 weeks study (reference value: 33 +/- 21 pg); format: functional; summary of the method: as §5
[21] = tested on: Woodchuck hepatitis virus; assay: Antiviral activity against Woodchuck hepatitis virus infected in woodchuck assessed as reduction of viral DNA replicative intermediate level per ug of total cell DNA at 15 mg/kg, po qd measured on 12th week on 48 weeks study (reference value: 1495 +/- 890 pg); format: functional; summary of the method: as §5
[22] = tested on: Woodchuck hepatitis virus; assay: Antiviral activity against Woodchuck hepatitis virus infected in woodchuck assessed as reduction of viral DNA replicative intermediate level per ug of total cell DNA at 15 mg/kg, po qd for 48 weeks measured on 60th week (reference value: 979 pg); format: functional; summary of the method: as §5
Marmota monax [23] = assay: Toxicity in Woodchuck hepatitis virus infected woodchuck assessed as increase of liver alanine aminotransferase activity at 15 mg/kg, po qd for 48 weeks; format: organism-based; set-up: dose 15 mg/kg, route oral; settings: in vivo, 8064 h; summary of the method: as §3
Marmota monax [24] = assay: Toxicity in Woodchuck hepatitis virus infected woodchuck assessed as increase of liver sorbitol dehydrogenase activity at 15 mg/kg, po qd measured on 28 to 48 weeks on 48 week study; format: organism-based; set-up: dose 15 mg/kg, route oral; settings: in vivo; summary of the method: as §3
[25] = tested on: Woodchuck hepatitis virus; assay: Antiviral activity against Woodchuck hepatitis virus infected in woodchuck assessed as reduction of viral antigen level in serum at 15 mg/kg, po qd for 48 weeks (reference value: 3.8 +/- 1.3 log10 ng/ml); format: functional
[26] = tested on: Woodchuck hepatitis virus; assay: Antiviral activity against Woodchuck hepatitis virus infected in woodchuck assessed as reduction of viral RNA level per ug of total cell DNA at 15 mg/kg, po qd measured on 12th week on 48 weeks study (reference value: 46 +/- 25 pg); format: functional; summary of the method: as §5
[27] = tested on: Woodchuck hepatitis virus; assay: Antiviral activity against Woodchuck hepatitis virus infected in woodchuck assessed as frequency of hepatocytes expressing viral antigen at 15 mg/kg, po qd for 48 weeks measured on 60th week; format: functional, Hepatocyte; summary of the method: as §6
[28] = tested on: Woodchuck hepatitis virus; assay: Antiviral activity against Woodchuck hepatitis virus infected in woodchuck assessed as reduction of viral RNA level per ug of total cell DNA at 15 mg/kg, po qd for 48 weeks measured on 60th week (reference value: 27 pg); format: functional; summary of the method: as §5
[29] = tested on: Woodchuck hepatitis virus; assay: Antiviral activity against Woodchuck hepatitis virus infected in woodchuck assessed as absent of lesion in portal hepatitis at 15 mg/kg, po qd for 48 weeks; format: functional, organism-based; set-up: dose 15 mg/kg; summary of the method: as §2
Marmota monax [30] = assay: Toxicity in Woodchuck hepatitis virus infected woodchuck assessed as increase of liver sorbitol dehydrogenase activity at 15 mg/kg, po qd measured on 4 to 24 weeks on 48 week study; format: organism-based; set-up: dose 15 mg/kg, route oral; settings: in vivo; summary of the method: as §3
[31] = tested on: Woodchuck hepatitis virus; assay: Antiviral activity against Woodchuck hepatitis virus infected in woodchuck assessed as reduction of viral antigen positive hepatocytes at 15 mg/kg, po qd measured on 36th week on 48 weeks study (reference value: 41 +/- 25 %); format: functional, Hepatocyte; set-up: scale not given: the % may be the effect or the level left; summary of the method: as §4
[32] = tested on: Woodchuck hepatitis virus; assay: Antiviral activity against Woodchuck hepatitis virus infected in woodchuck assessed as absent of lesion in lobular hepatitis at 15 mg/kg, po qd measured on 12th week on 48 weeks study; format: functional, organism-based; set-up: dose 15 mg/kg; summary of the method: as §2

| Compound | Activity [1] [log10ng/ml] | Activity (Marmota monax [2]) | Activity [3] | Activity [4] [log10ng/ml] | Activity (Marmota monax [5]) | Activity [6] [%] | Activity [7] [pg] | Activity [8] [pg] | Activity [9] [pg] | Activity (Marmota monax [10]) | Activity [11] [%] | Activity (Marmota monax [12]) | Activity [13] [log10ng/ml] | Activity (Marmota monax [14]) | Activity (Marmota monax [15]) | Activity [16] [%] | Activity [17] [%] | Activity [18] [%] | Activity [19] [%] | Activity [20] [pg] | further results |
| --- | --- | --- | --- | --- | --- | --- | --- | --- | --- | --- | --- | --- | --- | --- | --- | --- | --- | --- | --- | --- | --- |
| Nc1nc(=O)n([C@@H]2CS[C@H](CO)O2)cc1F [EMTRICITABINE] | 4.5 | Non-toxic | Active | 4.5 | Toxic | 40 | 428 | 644 | 35 | Toxic | 10 | Toxic | 4.7 | Toxic | Non-toxic | 2 | 47 | 64 | 10 | 43 | Activity [21]: 845 pg; Activity [22]: 1239 pg; Activity (Marmota monax [23]): Toxic; Activity (Marmota monax [24]): Toxic; Activity [25]: 4.4 log10ng/ml; Activity [26]: 42 pg; Activity [27]: 10%; Activity [28]: 48 pg; Activity [29]: Active; Activity (Marmota monax [30]): Toxic; Activity [31]: 63% |
| Nc1ccn([C@@H]2CS[C@H](CO)O2)c(=O)n1 [LAMIVUDINE] | 5.2 | Non-toxic | Active | 4.7 | Toxic | 36 | 413 | 1133 | 33 | Toxic | 5 | Toxic | 4.6 | Toxic | Non-toxic | 1 | 39 | 48 | 5 | 47 | Activity [32]: Active; Activity [21]: 982 pg; Activity [22]: 1063 pg; Activity (Marmota monax [23]): Toxic; Activity (Marmota monax [24]): Toxic; Activity [25]: 4.4 log10ng/ml; Activity [26]: 39 pg; Activity [27]: 5%; Activity [28]: 46 pg; Activity (Marmota monax [30]): Toxic; Activity [31]: 59% |
